Assay outcomes: PubChem, several laboratories
Only a selection was taken, and hits are over-represented in it overall.
Lmaj promast: reduces viability of Leishmania major promastigotes; resazurin fluorescence viability; inhibition, % at 10 µM; 200,000 compounds, 9% hits; AID 1063;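 note: promastigotes grown with compound for 44 hours at 28 °C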
ABCB1 inh: human ABCB1 inhibition, ABCG2 as counter-screen | P08183 | CCRF-Adr cells, JC-1 efflux, flow cytometry | inhibition, % at 6.6 µM | 190,000 compounds, 0.067% hits | AID 1326; in the data active = inhibition above about 40%;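 note: higher value means more JC-1 retained so stronger ABCB1 efflux block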
GSH fluor: GSH bead compound fluorescence profile; GSH beads flow cytometry, compound fluorescence 488/530 nm; active compounds read high; fluorescence (KMESF) at 10 µM; 190,000 compounds, 0.25% hits; AID 1776; in the data active = fluorescence above about 89;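 note: glutathione beads carrying GST-tagged Bcl family fusion proteins plus one bare bead set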
PKD1 inh: PKD1 (human) kinase inhibition | Q15139 | PKD1 kinase fluorescence polarization assay | inhibition, % (test concentration not listed) | 200,000 compounds, 0.056% hits
ABCG2 block: inhibitors of human ABCG2 transporter, ABCB1 counter-screen | IgMXP3 cells, JC-1 efflux, flow cytometry | inhibition, % at 6.6 µM | 190,000 compounds, 0.1% hits;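 active = inhibition above 80%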
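Assay system – ABCG2 IgMXP3 and barcoded ABCB1 CCRF-Adr cell mix · Input – 3 million cells/mL in well · Reagent – JC-1 fluorescent substrate · Compound – single test compound dose, 6.6 µM final · Timing – 10 min exposure at 25 °C with rotation, no wash · Detection – flow cytometry of retained JC-1 fluorescence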
Avidin bead fluor: avidin bead compound fluorescence profile; fluorescence (KMESF) at 10 µM; Avidin beads, compound fluorescence 488/530 nm, flow cytometry; active compounds read high; 220,000 compounds, 0.38% hits; in the data active = fluorescence above about 47
Numbers stand for hits; . = inactive; / = no result shown. Cut-off read from the data, not from the text of the source, unless noted: active = inhibition above about 50%; inactive = the rest.

SMILES | Lmaj promast | ABCB1 inh | GSH fluor | PKD1 inh | ABCG2 block | Avidin bead fluor
CCC(=O)Nc1ccc(/C(C)=N\NC(=O)c2ccc(C)s2)cc1 | 96 | . | . | . | . | .
Cc1cccn2c(=O)c3cc(C(=O)NCCN4CCOCC4)c(=N)n(CCc4ccccc4)c3nc12 | 66 | . | . | . | . | .
O=C(Oc1ccc2ccccc2c1)c1ccco1 | . | . | . | . | . | .
COc1ccc2c(c1OC)C(=O)OC2Nc1nc(-c2cccc([N+](=O)[O-])c2)cs1 (centres undefined) | / | / | / | / | / | .
CC(C)c1ccc(CN2CC(C(=O)Nc3ccccc3)CC2=O)cc1 (centres undefined) | 62 | . | . | . | . | .
COc1cccc(NC(=S)N2CCN(C(c3ccccc3)c3ccccc3)CC2)c1 | . | . | . | . | . | .
CCNC(=O)CCSc1nc2cc(Cl)ccc2o1 | . | . | . | . | . | .
COc1ccc(NC(=O)c2ccco2)cc1NC(=O)c1c(F)c(F)c(OC)c(F)c1F | . | . | . | . | . | .
Cc1nc(-c2ccc(NC(=O)c3ccccc3Br)cc2)cs1 | 71.5 | . | . | . | . | .
COc1ccc(-c2cc(=O)[nH][nH]2)cc1OC | 84.4 | . | . | . | . | .
CCOC(=O)c1c(NCC2CCCO2)c2ccccc2[nH]c1=O (centres undefined) | . | . | . | . | . | .
O=Nc1c(O)[nH]c2ccc(F)cc12 | . | . | . | . | . | .
Cc1ccc(N(CC(=O)NC(C)c2ccccc2)S(=O)(=O)c2cccs2)cc1 (centres undefined) | 89 | . | . | . | . | .
Clc1ccc(COc2cccc(CNCc3ccncc3)c2)cc1 | 94 | . | . | . | . | .
Cc1cc(C)cc(NS(=O)(=O)c2ccc(NC(=S)NC(=O)c3ccc(Br)o3)cc2)c1 | 95 | . | . | . | . | .
COc1cc(CNCCc2ccccc2F)ccc1OCc1ccc(Cl)nc1 | 100 | . | . | . | . | .
CCSc1nnc(NC(=O)c2ccccc2)s1 | . | . | . | . | . | .
Cc1ccc(C)c(NC(=S)NC2CC3CCCC(C2)N3CC(C)C)c1 (centres undefined) | 65.1 | . | . | . | . | .
COc1ccc(N2CCN(C(=O)CSc3ccccc3N)CC2)cc1 | 63 | . | . | . | . | .
COc1ccc(Cn2nnnc2C(c2cccs2)N2CCN(c3ccccc3)CC2)cc1 (centres undefined) | . | . | . | . | . | .
O=C(c1sc2ccccc2c1Cl)N(Cc1ccco1)C1CCS(=O)(=O)C1 (centres undefined) | 96 | . | . | . | . | .
Cc1ccc(CNc2ccc3c(c2)OCO3)c(C)c1 | 99 | . | . | . | . | .
COc1ccccc1CNC(=O)c1c(N)n(CCCN2CCOCC2)c2nc3ccccc3nc12 | 51 | . | . | . | . | .
CCOC(=O)c1c(NC(=O)CSc2nc3cc(Cl)ccc3c(=O)n2Cc2ccco2)sc(C(=O)N(C)C)c1C | 77.8 | . | . | . | . | .
CCOC(=O)N/N=C/c1ccc(N(CC)CC)cc1O | . | . | . | . | . | .
SMILES | Lmaj promast | ABCB1 inh | GSH fluor | PKD1 inh | ABCG2 block | Avidin bead fluor
CC1CCCCN1C(=S)Nc1ccc2nc3n(c(=O)c2c1)CCCCC3 (centres undefined) | 59 | . | . | . | . | .
CC1CC(C)CN(CCOc2ccc(Cl)cc2Cl)C1 (centres undefined) | 97 | . | . | . | . | .
Cc1ccc(S(=O)(=O)c2c(COC(=O)c3ccccc3Cl)c(-c3ccccc3)nn2C)cc1 | 61.5 | . | . | . | . | .
Cc1cc(C(=O)CC#N)c(C)n1-c1ccc(OC(F)F)cc1 | . | . | . | . | . | .
CCC1C(c2ccccc2)N(C)C(c2ccccc2)CC1(O)c1ccccc1 (centres undefined) | 53.0 | . | . | . | . | .
O=C(O)CCn1nnc2ccccc21 | / | / | / | / | / | .
Oc1ccc(-c2cn3c(n2)SCC3)cc1O | 98 | . | . | . | . | .
Cc1noc(C(F)(F)F)c1C(=O)NNC(=O)c1cccc(C(F)(F)F)c1 | / | / | / | / | / | .
CC(C)C(O)(CC#CCN1CCCC1)c1ccccc1 (centres undefined) | 54 | . | . | . | . | .
CCCC(=O)Nc1ccc2oc(-c3ccc(OC)c(Br)c3)nc2c1 | . | . | . | . | . | 54
CCCCC(NS(=O)(=O)c1ccc(OC)cc1)C(=O)O (centres undefined) | . | . | . | . | . | .
COc1ccc(Oc2cn[nH]c2-c2ccc(O)cc2O)cc1 | 57.7 | . | . | . | . | .
CCc1ccccc1NC(=S)N(Cc1cccnc1)Cc1ccco1 | 99 | . | . | . | . | .
Cc1sc2nc(CSc3ccccc3)nc(N3CCN(C)CC3)c2c1C | 98.1 | . | . | . | . | .
O=C(/C=C/c1cccc(Cl)c1)NCc1ccncc1 | . | . | . | . | . | .
O=c1c2c(-c3ccccc3)csc2nc2c3ccccc3c(NCCN3CCOCC3)nn12 | 100 | . | . | . | . | .
Fc1ccc(Nc2c3c(nc4ccccc24)CCC3)cc1 | 72.3 | . | . | . | . | .
COC(=O)[C@@]1(Cc2ccc(F)cc2)[C@H]2c3cc(C(=O)N4CCCC4)n(CCO)c3C[C@H]2CN1C(=O)c1ccccc1 | . | . | . | . | . | .
Cc1ccc(-n2c(=O)[nH]c3c(C(N)=O)nc(CC(C)C)nc32)cc1 | 70 | . | . | . | . | .
Cc1cccc(N2CCN(CCNC(=O)c3cc4c(s3)CS(=O)(=O)C4)CC2)c1C | 98.6 | . | . | . | . | .
Cc1c(Br)c(C(=O)NNC(=O)c2ccc(C(C)(C)C)cc2)nn1C | / | / | / | / | / | .
Cc1ccc2nc3c(c(Nc4ccccc4)c2c1)CCC3 | / | / | / | / | / | .
O=C(CN1CCN(c2ccccc2O)CC1)Nc1ccc2c(c1)CCC2 | . | . | . | . | . | .
O=C(CSc1nncn1-c1ccccc1)c1c[nH]c2ccccc12 | . | . | . | . | . | .
